Assay results as given in ChEMBL document CHEMBL3526056, “Characterization of in vitro glucuronidation clearance of a range of drugs in human kidney microsomes: comparison with liver and intestinal glucuronidation and impact of albumin” (Drug Metab Dispos, 2012).

Columns and labels:
Liver microsome [1] = assay: Unbound intrinsic glucuronidation clearance in human liver microsomes at 1 uM after 30 to 60 mins by LC-MS/MS analysis in presence of UDP-glucuronosyltransferase and 1% bovine serum albumin; assay type: ADME
Liver microsome [2] = assay: Fraction metabolized glucuronidation in human liver microsomes in presence of UDP-glucuronosyltransferase; assay type: ADME
[3] = Glucuronidation clearance in human liver microsomes in presence of bovine serum albumin; assay type: ADME
[4] = Unbound intrinsic glucuronidation clearance in human intestinal microsomes at 1 uM after 30 to 60 mins by LC-MS/MS analysis in presence of UDP-glucuronosyltransferase and 1% bovine serum albumin; assay type: ADME, Intestine, Microsome
[5] = Fraction unbound in human intestinal microsomes at 1 uM after 30 to 60 mins by LC-MS/MS analysis; assay type: ADME, Intestine, Microsome
Liver microsome [6] = assay: Fraction metabolized glucuronidation in human liver microsomes in presence of UDP-glucuronosyltransferase and bovine serum albumin; assay type: ADME
[7] = Renal clearance in human; assay type: ADME, organism-based, Kidney; details: in vivo
[8] = target: T1, UDP-glucuronosyltransferase 2B7 (Homo sapiens, UniProt P16662); assay: Drug metabolism in human kidney microsomes assessed as UGT2B7-mediated unbound intrinsic glucuronidation clearance at 1 uM after 30 to 60 mins by LC-MS/MS analysis; assay type: ADME
T1 sequence (P16662 whole entry): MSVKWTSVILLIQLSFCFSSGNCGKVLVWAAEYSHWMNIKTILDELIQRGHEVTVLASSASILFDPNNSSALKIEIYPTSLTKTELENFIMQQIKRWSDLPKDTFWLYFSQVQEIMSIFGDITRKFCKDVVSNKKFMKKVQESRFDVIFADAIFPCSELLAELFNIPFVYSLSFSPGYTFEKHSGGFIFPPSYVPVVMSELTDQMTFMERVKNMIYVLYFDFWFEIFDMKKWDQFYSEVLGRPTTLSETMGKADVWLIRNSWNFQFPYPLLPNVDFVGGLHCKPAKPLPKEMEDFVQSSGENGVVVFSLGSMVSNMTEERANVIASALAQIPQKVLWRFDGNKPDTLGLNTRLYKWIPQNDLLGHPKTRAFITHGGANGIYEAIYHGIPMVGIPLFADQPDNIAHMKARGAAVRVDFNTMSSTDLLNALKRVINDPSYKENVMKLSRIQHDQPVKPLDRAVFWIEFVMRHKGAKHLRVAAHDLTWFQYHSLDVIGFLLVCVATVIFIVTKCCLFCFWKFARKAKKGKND

[9] = target: T1, UDP-glucuronosyltransferase 2B7; assay: Drug metabolism in human liver microsomes assessed as UGT2B7-mediated unbound intrinsic glucuronidation clearance at 1 uM after 30 to 60 mins by LC-MS/MS analysis; assay type: ADME
[10] = target: T1, UDP-glucuronosyltransferase 2B7; assay: Drug metabolism in human liver microsomes assessed as UGT2B7-mediated unbound intrinsic glucuronidation clearance at 1 uM after 30 to 60 mins by LC-MS/MS analysis in presence of 1% bovine serum albumin; assay type: ADME
[11] = Fraction unbound in human plasma
[12] = Unbound intrinsic glucuronidation clearance in human kidney microsomes at 1 uM after 30 to 60 mins by LC-MS/MS analysis in presence of UDP-glucuronosyltransferase; assay type: ADME, microsome
In short: (§1)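 Alamethicin-activated pooled microsomes (HLM 150 donors; HKM 8; HIM 18). Drug at 1 μM final, preincubated 5 min at 37°C in 0.1 M phosphate pH 7.1 with 3.45 mM MgCl2, 1.15 mM EDTA, 115 μM saccharic acid lactone. Started with […] cofactor (5 mM final), 30–60 min. Cofactor-free controls. Parent depletion by LC-MS/MS, single-exponential k. Corrected by HLM-dialysis fu,inc. Duplicates; n=3 (HIM n=1).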

Liver microsome [13] = assay: Fraction unbound in human liver microsomes at 1 uM after 30 to 60 mins by LC-MS/MS analysis in presence of 1% bovine serum albumin; assay type: ADME; details: microsomes, 1 µM
[14] = Glucuronidation clearance in human liver microsomes; assay type: ADME
[15] = Unbound intrinsic glucuronidation clearance in human kidney microsomes at 1 uM after 30 to 60 mins by LC-MS/MS analysis in presence of UDP-glucuronosyltransferase and 1% bovine serum albumin; assay type: ADME, microsome
[16] = target: T1, UDP-glucuronosyltransferase 2B7; assay: Drug metabolism in human intestinal microsomes assessed as UGT2B7-mediated unbound intrinsic glucuronidation clearance at 1 uM after 30 to 60 mins by LC-MS/MS analysis; assay type: ADME, Intestine
[17] = target: T1, UDP-glucuronosyltransferase 2B7; assay: Drug metabolism in human kidney microsomes assessed as UGT2B7-mediated unbound intrinsic glucuronidation clearance at 1 uM after 30 to 60 mins by LC-MS/MS analysis in presence of 1% bovine serum albumin; assay type: ADME
[18] = Fraction unbound in human liver microsomes at 1 uM after 30 to 60 mins by LC-MS/MS analysis; assay type: ADME
[19] = Fraction unbound in human kidney microsomes at 1 uM after 30 to 60 mins by LC-MS/MS analysis; assay type: ADME
[20] = Unbound intrinsic glucuronidation clearance in human intestinal microsomes at 1 uM after 30 to 60 mins by LC-MS/MS analysis in presence of UDP-glucuronosyltransferase; assay type: ADME, Intestine, Microsome; in short: as §1
Liver microsome [21] = assay: Unbound intrinsic glucuronidation clearance in human liver microsomes at 1 uM after 30 to 60 mins by LC-MS/MS analysis in presence of UDP-glucuronosyltransferase; assay type: ADME; in short: as §1
[22] = Ratio of UGT1A8/2B7-mediated unbound intrinsic glucuronidation clearance in human intestinal microsomes to UGT1A8/2B7-mediated unbound intrinsic glucuronidation clearance in human liver microsomes at 1 uM; assay type: ADME
In short: (§2)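 Ratios of mean unbound CLint,UGT, each scaled per g tissue, between pooled liver, kidney and intestinal microsomes. Values come from 1 μM substrate-depletion assays in pH 7.1 phosphate at 37°C, run with or without BSA (1% for acids, 2% for bases/neutral drugs). Corrected for nonspecific binding. Kidney and liver n = 3; intestine n = 1; each in duplicate.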

[23] = Unbound intrinsic glucuronidation clearance in human kidney microsomes at 1 uM after 30 to 60 mins by LC-MS/MS analysis in presence of UDP-glucuronosyltransferase and 2% bovine serum albumin; assay type: ADME, microsome
In short: (§3)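 Pooled alamethicin-activated human liver, kidney or intestinal microsomes. […] Duplicate incubations of 30–60 min, with no-cofactor controls. Parent depletion read by LC-MS/MS. k from a single-exponential fit, corrected by fu,inc.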

[24] = Drug metabolism in human liver microsomes assessed as UGT1A8/2B7-mediated unbound intrinsic glucuronidation clearance at 1 uM after 30 to 60 mins by LC-MS/MS analysis in presence of 2% bovine serum albumin; assay type: ADME; in short: as §3
[25] = Ratio of drug level blood to plasma in human; assay type: ADME; details: blood and plasma
[26] = Ratio of unbound intrinsic glucuronidation clearance in human intestinal microsomes in presence of 2% bovine serum albumin to unbound intrinsic glucuronidation clearance in human intestinal microsomes in absence of bovine serum albumin; assay type: ADME, Intestine, Microsome
In short: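 Ratios of mean scaled unbound CLint,UGT (per g tissue) between tissues, or between with and without BSA. Microsomal depletion assays at 1 μM, or 5 μM for propofol, in pH 7.1 phosphate at 37°C, read by LC-MS/MS. Kidney and liver n = 3, intestine n = 1, each in duplicate.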

[27] = Ratio of UGT1A8/2B7-mediated unbound intrinsic glucuronidation clearance in human intestinal microsomes to UGT1A8/2B7-mediated unbound intrinsic glucuronidation clearance in human liver microsomes at 1 uM in presence of 2% bovine serum albumin; assay type: ADME; in short: as §2
[28] = Fraction unbound in human liver microsomes at 1 uM […] by LC-MS/MS analysis in presence of 2% bovine serum albumin; assay type: ADME
[29] = Drug metabolism in human kidney microsomes assessed as UGT1A8/2B7-mediated unbound intrinsic glucuronidation clearance at 1 uM after 30 to 60 mins by LC-MS/MS analysis in presence of 2% bovine serum albumin; assay type: ADME; in short: as §3
Liver microsome [30] = assay: Unbound intrinsic glucuronidation clearance in human liver microsomes at 1 uM after 30 to 60 mins by LC-MS/MS analysis in presence of UDP-glucuronosyltransferase and 2% bovine serum albumin; assay type: ADME; in short: as §3
[31] = Ratio of UGT1A8/2B7-mediated unbound intrinsic glucuronidation clearance in human kidney microsomes to UGT1A8/2B7-mediated unbound intrinsic glucuronidation clearance in human liver microsomes at 1 uM in presence of 2% bovine serum albumin; assay type: ADME; in short: as §2
[32] = Unbound intrinsic glucuronidation clearance in human intestinal microsomes at 1 uM after 30 to 60 mins by LC-MS/MS analysis in presence of UDP-glucuronosyltransferase and 2% bovine serum albumin; assay type: ADME, Intestine, Microsome; in short: as §3
[33] = Drug metabolism in human liver microsomes assessed as UGT1A8/2B7-mediated unbound intrinsic glucuronidation clearance at 1 uM after 30 to 60 mins by LC-MS/MS analysis; assay type: ADME; in short: as §3
[34] = Ratio of UGT1A8/2B7-mediated unbound intrinsic glucuronidation clearance in human kidney microsomes to UGT1A8/2B7-mediated unbound intrinsic glucuronidation clearance in human intestinal microsomes at 1 uM in presence of 2% bovine serum albumin; assay type: ADME; in short: as §2
[35] = Ratio of UGT1A8/2B7-mediated unbound intrinsic glucuronidation clearance in human kidney microsomes to UGT1A8/2B7-mediated unbound intrinsic glucuronidation clearance in human intestinal microsomes at 1 uM; assay type: ADME; in short: as §2
[36] = Clearance in iv dosed human; assay type: ADME, organism-based; details: in vivo
[37] = Drug metabolism in human kidney microsomes assessed as UGT1A8/2B7-mediated unbound intrinsic glucuronidation clearance at 1 uM after 30 to 60 mins by LC-MS/MS analysis; assay type: ADME; in short: as §3
[38] = Drug metabolism in human intestinal microsomes assessed as UGT1A8/2B7-mediated unbound intrinsic glucuronidation clearance at 1 uM after 30 to 60 mins by LC-MS/MS analysis; assay type: ADME, Intestine; in short: as §3
[39] = Ratio of UGT1A8/2B7-mediated unbound intrinsic glucuronidation clearance in human kidney microsomes to UGT1A8/2B7-mediated unbound intrinsic glucuronidation clearance in human liver microsomes at 1 uM; assay type: ADME; in short: as §2

## Cc1ccc(C)c(OCCCC(C)(C)C(=O)O)c1 [GEMFIBROZIL]
Liver microsome [1]
  CL free: 1840 µL/min/mg
Liver microsome [2]
  Drug metabolism: 0.79
[3]
  CLhep predicted: 1.93 mL/min/kg
[4]
  CL free: 40 µL/min/mg
[5]
  fraction unbound at 1 µM: 0.82
Liver microsome [6]
  Drug metabolism: 0.86
[7]
  CL renal: 0.02 mL/min/kg
[8]
  CL free: 3.39 mL/min/g
[9]
  CL free: 10.4 mL/min/g
[10]
  CL free: 73.6 mL/min/g
[11]
  fraction unbound: 0.005
[12]
  CL free: 265 µL/min/mg
Liver microsome [13]
  Fu: 0.01
[14]
  CLhep predicted: 1.78 mL/min/kg
[15]
  CL free: 1910 µL/min/mg
[16]
  CL free: 0.492 mL/min/g
[17]
  CL free: 24.4 mL/min/g
[18]
  fraction unbound at 1 µM: 0.9
[19]
  fraction unbound at 1 µM: 0.9
[20]
  CL free: 23.9 µL/min/mg
Liver microsome [21]
  CL free: 259 µL/min/mg

## C=CCN1CC[C@]23c4c5ccc(O)c4O[C@H]2C(=O)CC[C@@]3(O)[C@H]1C5 [NALOXONE]
[22]
  Ratio: 0.026
Liver microsome [2]
  Drug metabolism: 0.65
[23]
  CL free: 52.7 µL/min/mg
[24]
  CL free: 2.22 mL/min/g
[25]
  blood plasma ratio: 1
[3]
  CLhep predicted: 19.3 mL/min/kg
[26]
  Ratio: 28
[5]
  fraction unbound at 1 µM: 1
Liver microsome [6]
  Drug metabolism: 0.89
[27]
  Ratio: 0.131
[28]
  fraction unbound at 1 µM: 0.96
[29]
  CL free: 0.675 mL/min/g
Liver microsome [30]
  CL free: 55.6 µL/min/mg
[31]
  Ratio: 0.304
[32]
  CL free: 14.2 µL/min/mg
[33]
  CL free: 0.402 mL/min/g
[11]
  fraction unbound: 0.57
[12]
  CL free: 10.9 µL/min/mg
[14]
  CLhep predicted: 14.1 mL/min/kg
[34]
  Ratio: 2.31
[35]
  Ratio: 13.5
[36]
  clearance: 21.7 mL/min/kg
[18]
  fraction unbound at 1 µM: 1
[19]
  fraction unbound at 1 µM: 1
[37]
  CL free: 0.14 mL/min/g
[38]
  CL free: 0.01 mL/min/g
[39]
  Ratio: 0.348
[20]
  CL free: 0.502 µL/min/mg
Liver microsome [21]
  CL free: 10 µL/min/mg
